Hits are enriched below; roughly 3.5% of the tested compounds scored in any of these assays.
PREPL inh = inhibits the human prolyl oligopeptidase-like enzyme. inhibition, % at 5.96 µM. Q4J6C6. recombinant PREPL, fluorescence polarization activity-based probe. hit rate 0.68% among 320,000;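 also: 0% = enzyme with DMSO and 100% = wells lacking enzyme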
PAFAH1B2 FP inh = blocks human PAF acetylhydrolase 1b catalytic subunit 2 | AID 492953 | inhibition, % at 3.39 µM | hit rate 1.2% among 340,000 | recombinant PAFAH1B2, FP-rhodamine activity probe, fluorescence polarization | P68402;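 active = inhibition above the mean of all tested compounds plus 3 SD, cut at about 24% in these data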;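 also: 0% = enzyme with DMSO and 100% = wells lacking PAFAH1B2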
Target sequence (P68402 whole entry, looked up): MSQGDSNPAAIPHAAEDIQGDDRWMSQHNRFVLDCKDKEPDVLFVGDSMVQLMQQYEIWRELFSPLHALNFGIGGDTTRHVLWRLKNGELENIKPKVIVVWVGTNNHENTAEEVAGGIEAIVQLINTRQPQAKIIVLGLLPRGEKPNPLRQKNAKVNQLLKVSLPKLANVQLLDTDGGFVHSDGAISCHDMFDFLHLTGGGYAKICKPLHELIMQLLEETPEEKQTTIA
PAFAH1B3 FP inh = blocks human PAF acetylhydrolase 1B catalytic subunit 3 | Q15102 | recombinant PAFAH1B3, FP-rhodamine probe, fluorescence polarization | inhibition, % at 3.39 µM | hit rate 0.28% among 340,000 | AID 492972;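 active = inhibition above the screen-wide average of all tested compounds plus 3 SD, cut at about 25% in these data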;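 also: 0% = enzyme with DMSO only and 100% = wells lacking PAFAH1B3 protein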
PAFAH2 FP inh = PAFAH2 (human) inhibition; hit rate 0.99% among 340,000; Q99487; recombinant PAFAH2, FP-rhodamine activity probe, fluorescence polarization; inhibition, % at 3.39 µM; AID 492956;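 active = inhibition above the mean over all tested compounds plus 3 SD, cut at about 30% in these data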;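 also: inhibitors block probe labeling of enzyme so polarization drops; 0% = enzyme with DMSO and 100% = wells lacking PAFAH2 protein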
pPAFAH FP inh = inhibitors of human plasma PAF acetylhydrolase (pPAFAH); Q13093; recombinant pPAFAH, FP-rhodamine probe fluorescence polarization; inhibition, % at 3.39 µM; hit rate 1.5% among 330,000; AID 463082;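 active = inhibition above the mean inhibition across the screen plus 3 SD, cut at about 25% in these data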;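 also: inhibitors block binding of the rhodamine activity-based probe so polarization drops; 0% = enzyme with DMSO and 100% = wells lacking pPAFAH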
Target sequence (Q13093 whole entry, looked up): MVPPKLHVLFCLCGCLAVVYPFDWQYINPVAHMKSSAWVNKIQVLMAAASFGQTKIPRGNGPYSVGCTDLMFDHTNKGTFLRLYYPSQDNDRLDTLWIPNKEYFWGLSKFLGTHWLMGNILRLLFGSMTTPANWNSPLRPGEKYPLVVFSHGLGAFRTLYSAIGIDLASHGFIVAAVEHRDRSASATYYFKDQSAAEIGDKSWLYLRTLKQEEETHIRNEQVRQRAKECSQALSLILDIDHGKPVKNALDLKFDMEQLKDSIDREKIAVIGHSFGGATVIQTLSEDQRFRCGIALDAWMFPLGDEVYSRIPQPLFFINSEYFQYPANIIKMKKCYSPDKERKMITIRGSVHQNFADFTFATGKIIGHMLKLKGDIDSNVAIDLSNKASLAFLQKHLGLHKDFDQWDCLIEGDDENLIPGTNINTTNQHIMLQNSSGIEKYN
Apaf1 inhib = inhibitors of human Apaf-1 apoptosome. O14727. reconstituted apoptosome caspase-3 activity, DEVD-Rh110 fluorescence. inhibition, % at 20 µM. hit rate 0.71% among 330,000; active = inhibition of at least 40% at 20 µM;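 also: plate controls were DMSO wells for no effect and DEVD-CHO caspase inhibitor wells for full effect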
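Material: reconstituted apoptosome with Apaf-1, cytochrome c, caspase-9, procaspase-3, dATP; medium: pH 7.5 Hepes buffer with CHAPS, BSA, DTT; also added: cytochrome c and DEVD-Rh110 substrate; timing: 30 min plus 50 min, RT; signal: Rh110 fluorescence intensity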
PREPL confirm = human PREPL inhibition, confirmation | recombinant PREPL, fluorescence polarization activity probe | AID 2803 | inhibition, % at 5.96 µM | hit rate 67% among 2,000 | shares compounds with PREPL inh;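 also: 0% = protein with DMSO and 100% = wells lacking protein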
* = called active by the depositor; · = no result shown. Rule as the data show it, unless noted: active = inhibition above about 43%; inactive = the rest.

SMILES | PREPL inh | PAFAH1B2 FP inh | PAFAH1B3 FP inh | PAFAH2 FP inh | pPAFAH FP inh | Apaf1 inhib | PREPL confirm
CC(C)CC1(C2CCCC2)NC(=O)NC1=O (centres undefined) | · | -0.7 | 3.4 | 6.6 | · | · | ·
CC(C)C(=O)N[C@@H]1c2ccccc2CC[C@H]1OCc1ccccc1 | · | 1.3 | 0.1 | 5.3 | -3.8 | 8.3 | ·
CCCCN1C(=N)N([C@@H](CCC)CN2CCC[C@H]2CN2C(N)=NC[C@@H]2Cc2ccccc2)C[C@H]1Cc1ccccc1 | 45.3* | 6.9 | 3.9 | 1.2 | -1.7 | 33.8 | 45.2*
Oc1cc(Nc2ccncc2)cc2cccnc12 | 46.5* | 8.9 | -0.6 | -3.6 | 5.9 | -3.8 | 51.0*
CCN1CCc2c(sc(NC(=O)Nc3ccc(Cl)c(Cl)c3)c2C(N)=O)C1 | 69.8* | 7.9 | 9.6 | -5.8 | 32.5* | · | 54.2*
O=C(OCC(=O)N1CCN(c2ccc(F)cc2)CC1)c1cnc2ccccc2n1 | 49.3* | 1.5 | 0.8 | 3.0 | 1.1 | 4.7 | 31.5
NNC(=O)c1oc2nc(-c3ccco3)cc(-c3ccco3)c2c1N | 47.4* | · | · | · | 34.4* | 8.0 | 57.2*
Cc1cc(C)cc(N(CCC#N)C(=O)COC(=O)CNC(=O)c2sc3ccccc3c2Cl)c1 | 43.2* | -2.8 | 2.3 | 2.5 | 2.1 | 21.9 | 40.5
CCNC(=O)c1ccc(=O)n(Cc2ccc(Cl)cc2Cl)c1 | -6.9 | 6.0 | -2.5 | -0.9 | 2.6 | -1.6 | ·
CC(C)c1c(C(=O)N/N=C/c2cccnc2)nnn1-c1nonc1N | 0.1 | 0.1 | -2.8 | -5.1 | 5.7 | 16.5 | ·
CN=C(c1ccc([N+](=O)[O-])cc1)N1CCCCC1 | -1.9 | -5.7 | 10.1 | -1.0 | 4.0 | -6.9 | ·
O=C(Cc1nn[nH]n1)Nc1ccc(F)cc1F | 4.5 | · | · | · | 0.3 | -23.5 | ·
COc1nc(OCCNC(=O)Nc2ccccc2)nc(N(C)C)n1 | 5.4 | -0.6 | 10.4 | 0.4 | -6.9 | -1.7 | ·
CN(CC(=O)N1CCN(Cc2ccccc2)CC1)C(=O)Cc1ccc(Cl)c(Cl)c1 | 45.7* | 4.3 | 7.5 | 4.8 | 1.1 | -3.1 | 42.9
CCN(CC)C(=O)[C@H]1CC(CC(=O)NC(C)(C)C)C(=O)N2CCc3c([nH]c4ccc(OC)cc34)[C@]12C (some centres undefined) | · | 3.7 | 5.6 | 2.7 | 4.2 | 9.1 | ·
COc1cccc(N=Nc2c(N)[nH]n3c(=O)c4c(nc23)CCCC4)c1 | 59.1* | · | · | · | 29.9* | 11.8 | 56.8*
O=C(CSC(=S)N1CCCC1)Nc1cc2c(cc1Br)OCCO2 | 2.6 | -2.8 | 9.6 | 5.7 | 1.2 | 10.5 | ·
O=C(C[C@@H]1C/C=C\C[C@@H](Cc2ccc(F)cc2)C(=O)OC[C@@H]2CCCN2C1=O)N[C@H](CO)Cc1ccccc1 | 48.1* | 7.7 | 2.5 | -0.2 | 2.4 | 19.9 | 54.3*
Cc1ccc(S(=O)(=O)NCC(=O)OCC(=O)N(CCC#N)c2ccccc2)cc1 | 46.8* | 8.2 | 15.7 | -1.6 | 6.9 | -2.5 | 38.5
COC(=O)/C(C#N)=C/c1c(N2CCN(c3ccc(OC)cc3)CC2)nc2c(C)cccn2c1=O | 48.2* | -2.5 | 7.2 | 6.9 | 8.0 | 23.5 | 45.9*
Cc1cc(/C=C(/C#N)c2nc3ccccc3[nH]2)c(C)n1-c1cccc([N+](=O)[O-])c1 | 43.6* | 7.7 | 7.4 | -9.9 | 9.8 | 22.4 | 38.5
CCOc1ccc(S(=O)(=O)NCCC(=O)N2CCN(c3ncccn3)CC2)cc1 | -4.9 | 1.6 | 10.1 | 0.5 | 1.2 | -9.0 | ·
CC12CCC(=O)N1C(C(=O)N1CCN(c3ccccc3)CC1)CS2 (centres undefined) | 22.0 | 1.0 | 3.9 | -5.3 | 1.1 | -5.5 | ·
C#CCOCCOCCOCCNc1nc(N2CCN(C(=O)[C@H](CCCCN)n3cc([C@@H](N)CC(C)C)nn3)CC2)nc(N2CCN(C(=O)[C@H](Cc3cc4ccccc4[nH]3)n3cc([C@@H](N)Cc4ccc(O)cc4)nn3)CC2)n1 | 49.3* | -4.9 | 5.1 | 0.6 | -6.6 | 6.4 | 51.9*
COCCCn1c(SCCc2ccccc2)nc2cc(OC)c(OC)cc2c1=N | 46.3* | 13.0 | 17.8 | 2.1 | 19.6 | 15.5 | 42.3
SMILES | PREPL inh | PAFAH1B2 FP inh | PAFAH1B3 FP inh | PAFAH2 FP inh | pPAFAH FP inh | Apaf1 inhib | PREPL confirm
O=c1c2ccccc2[nH]c2ccccc12 | 1.3 | -0.7 | 4.5 | -2.2 | -5.2 | -5.0 | ·
O=C(C[C@H]1C/C=C\C[C@@H](Cc2ccc(F)cc2)C(=O)OC[C@H]2CCCN2C1=O)NCCO | 46.7* | 9.5 | 5.8 | 4.3 | -1.1 | -6.5 | 48.3*
CN(C)CCN(C(=O)c1ccc2c(c1)CCCC2)c1nc2c(F)cccc2s1 | 4.3 | -0.8 | 10.1 | -2.6 | 13.5 | 38.7 | ·
Cc1cc(F)ccc1S(=O)(=O)N1CCCOC1CNC(=O)C(=O)NCc1ccccn1 (centres undefined) | 2.4 | -1.5 | 2.9 | -4.0 | 1.0 | -2.7 | ·
O=C(Cn1c(O)c(/C=C2\C=Nc3ccc(Br)cc32)sc1=O)N1CCCC1 | 43.1* | -2.2 | -9.1 | 5.0 | 17.6 | 18.9 | 36.4
Cn1c2ccccc2c(=O)c2ccc(C#CC3(N)CCCCC3)cc21 | -24.3 | 1.9 | 5.0 | 5.0 | -2.4 | 37.8 | ·
CC(C)(C)c1nnc(NC(=O)c2cccs2)s1 | -3.0 | -2.6 | 4.3 | -0.2 | 5.2 | -6.3 | ·
Cc1ccc(-c2cc3c(nn2)-c2ccccc2C3=O)cc1 | 6.8 | 2.1 | 4.2 | 5.5 | 6.5 | 26.8 | ·
CC(=NNC(=O)c1cccs1)c1ccc2c(c1)OCCO2 | 6.0 | 7.0 | 4.2 | 7.0 | 1.7 | -3.0 | ·
O=C(NC1CCC(Oc2ccc(C(=O)O)cc2)CC1)NC12CC3CC(CC(C3)C1)C2 (centres undefined) | -1.3 | 4.5 | 11.3 | 2.0 | 0.7 | -8.7 | ·
O=C(CCc1nnc2ccc(N3CCC4(CC3)OCCO4)nn12)N1CCCCC1 | 7.9 | -1.8 | 7.4 | 5.7 | 2.3 | -3.2 | ·
Nc1c(N2CCN(c3ccccc3)CC2)c2ccccc2oc1=O | 50.5* | 4.7 | 3.1 | 7.4 | 8.7 | 9.8 | 42.1
Cc1c(C(=O)OCC(=O)NCC2CCCO2)oc2ccccc12 (centres undefined) | 2.0 | 7.8 | 14.4 | 5.7 | 6.0 | -1.9 | ·
CC(C)(C)NC(=O)CSC(=Nc1cccc(F)c1)NC#N | 64.3* | -2.3 | -1.0 | 4.4 | 13.1 | -4.8 | 3.3
COc1cc(/C=C2/C(=N)N3C(SC)=NSC3=NC2=O)ccc1OC(=O)c1ccco1 | 54.1* | 5.7 | 4.2 | -1.7 | 9.1 | 6.2 | 63.6*
COc1ccc(N2CCN(S(=O)(=O)c3c(C)nc4scc(C)n4c3=O)CC2)cc1 | 14.3 | 1.2 | 4.7 | 0.4 | -2.4 | -2.7 | ·

Assay outcomes from PubChem.
